Laboratory results taken from ChEMBL document CHEMBL4017460, “A Tobramycin Vector Enhances Synergy and Efficacy of Efflux Pump Inhibitors against Multidrug-Resistant Gram-Negative Bacteria” (J Med Chem, 2017).
Active and inactive are the calls of the source. No cut-off for these calls is given here.

Assays:
Pseudomonas aeruginosa [1] = assay: Antibacterial activity against Pseudomonas aeruginosa isolate P260-97103 after 18 to 24 hrs by microbroth dilution assay; assay type: functional
Method in brief: (§1)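 Checkerboard in MHB: antibiotic 2-fold diluted along one axis, test agent 2-fold diluted along the other. Overnight culture standardized to 0.5 McFarland in saline, diluted 1:50 in MHB, added to wells, incubated 37 °C for 18 h. MIC is the lowest concentration with no growth. FIC = MIC in combination / MIC alone; FIC index = sum of both FICs.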

Pseudomonas aeruginosa [2] = assay: Potentiation of minocycline-induced antibacterial activity against mexAB-oprM/mexCD-oprJ/mexEF-oprN/mexXY/mexJK/opmH deficient Pseudomonas aeruginosa PAO750 after 18 to 24 hrs by microbroth dilution assay; assay type: functional
[3] = system: Pseudomonas aeruginosa PAO1; assay: Inhibition of RND efflux pump in Pseudomonas aeruginosa PAO1 assessed as potentiation of trimethoprim-induced antibacterial activity […] by microbroth dilution assay
Pseudomonas aeruginosa [4] = assay: Antibacterial activity against colistin-resistant Pseudomonas aeruginosa isolate 91433 after 18 to 24 hrs by microbroth dilution assay; assay type: functional
Method in brief: as §1, with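 “broth microdilution:” for “in MHB:”, “adjuvant” for “test agent”, “wells,” for “wells, incubated”, “FICI” for “FIC index”, “the two FICs; FICI ≤0.5 is synergy.” for “both FICs.”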

Pseudomonas aeruginosa [5] = assay: Inhibition of RND efflux pump in Pseudomonas aeruginosa isolate P262-104354 assessed as potentiation of minocycline-induced antibacterial activity by measuring fold reduction in minocycline MIC at 0.25 times antibacterial MIC after 18 to 24 hrs by microbroth dilution assay
Method in brief: as §1, with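 “broth microdilution:” for “in MHB:”, “adjuvant” for “test agent”, “wells,” for “wells, incubated”, “FICI” for “FIC index”, “the two FICs; FICI ≤0.5 is synergy.” for “both FICs.”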

Klebsiella pneumoniae = assay: Inhibition of RND efflux pump in Klebsiella pneumoniae isolate 116381 assessed as potentiation of minocycline-induced antibacterial activity by measuring fold reduction in minocycline MIC at 8 ug/ml after 18 to 24 hrs by microbroth dilution assay
Method in brief: (§2)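 Absolute minocycline MIC taken from checkerboard broth dilution with a fixed 8 μg/mL adjuvant. Inoculum was a 0.5 McFarland saline suspension diluted 1:50 in MHB, incubated 37 °C for 18 h. MIC is the lowest concentration with no growth.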

[6] = system: Pseudomonas aeruginosa PAO1; assay: Inhibition of RND efflux pump in Pseudomonas aeruginosa PAO1 assessed as potentiation of vancomycin-induced antibacterial activity […] by microbroth dilution assay
Pseudomonas aeruginosa [7] = assay: Inhibition of RND efflux pump in Pseudomonas aeruginosa isolate 101885 assessed as potentiation of minocycline-induced antibacterial activity by measuring fold reduction in minocycline MIC at 8 ug/ml after 18 to 24 hrs by microbroth dilution assay
Method in brief: as §1, with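 “broth microdilution:” for “in MHB:”, “adjuvant” for “test agent”, “wells,” for “wells, incubated”, “FICI” for “FIC index”, “the two FICs; FICI ≤0.5 is synergy.” for “both FICs.”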

Pseudomonas aeruginosa [8] = assay: Potentiation of rifampicin-induced antibacterial activity against Pseudomonas aeruginosa PAO1 […] by microbroth dilution assay; assay type: functional
Pseudomonas aeruginosa [9] = assay: Antibacterial activity against Pseudomonas aeruginosa PAO1 after 18 to 24 hrs by microbroth dilution assay; assay type: functional; method in brief: as §1
Pseudomonas aeruginosa [10] = assay: Inhibition of RND efflux pump in Pseudomonas aeruginosa isolate P259-96918 assessed as potentiation of minocycline-induced antibacterial activity by measuring fold reduction in minocycline MIC at 8 ug/ml after 18 to 24 hrs by microbroth dilution assay
Method in brief: as §1, with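 “broth microdilution:” for “in MHB:”, “adjuvant” for “test agent”, “wells,” for “wells, incubated”, “FICI” for “FIC index”, “the two FICs; FICI ≤0.5 is synergy.” for “both FICs.”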

Pseudomonas aeruginosa [11] = assay: Inhibition of RND efflux pump in Pseudomonas aeruginosa isolate P262-101856 assessed as potentiation of minocycline-induced antibacterial activity by measuring minocycline MIC at 8 ug/ml after 18 to 24 hrs by microbroth dilution assay (reference value: 128 to 256 ug/ml); method in brief: as §2
Pseudomonas aeruginosa [12] = assay: Antibacterial activity against Pseudomonas aeruginosa isolate 101885 after 18 to 24 hrs by microbroth dilution assay; assay type: functional
Method in brief: as §1, with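 “broth microdilution:” for “in MHB:”, “adjuvant” for “test agent”, “wells,” for “wells, incubated”, “FICI” for “FIC index”, “the two FICs; FICI ≤0.5 is synergy.” for “both FICs.”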

Pseudomonas aeruginosa [13] = assay: Inhibition of RND efflux pump in colistin-resistant Pseudomonas aeruginosa isolate 101243 assessed as potentiation of minocycline-induced antibacterial activity at 8 ug/ml after 18 to 24 hrs by checker board assay
Method in brief: as §1, with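 “broth microdilution:” for “in MHB:”, “adjuvant” for “test agent”, “wells,” for “wells, incubated”, “FICI” for “FIC index”, “the two FICs; FICI ≤0.5 is synergy.” for “both FICs.”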

[14] = system: Pseudomonas aeruginosa PAO1; assay: Inhibition of RND efflux pump in Pseudomonas aeruginosa PAO1 assessed as potentiation of minocycline-induced antibacterial activity at 8 ug/ml after 18 to 24 hrs by checker board assay; method in brief: as §1
Pseudomonas aeruginosa [15] = assay: Inhibition of RND efflux pump in Pseudomonas aeruginosa isolate 100036 assessed as potentiation of minocycline-induced antibacterial activity at 8 ug/ml after 18 to 24 hrs by checker board assay; method in brief: as §1
Pseudomonas aeruginosa [16] = assay: Inhibition of RND efflux pump in Pseudomonas aeruginosa isolate 100036 assessed as potentiation of minocycline-induced antibacterial activity by measuring minocycline MIC at 8 ug/ml after 18 to 24 hrs by microbroth dilution assay (reference value: 64 ug/ml)
Method in brief: as §1, with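 “broth microdilution:” for “in MHB:”, “adjuvant” for “test agent”, “wells,” for “wells, incubated”, “FICI” for “FIC index”, “the two FICs; FICI ≤0.5 is synergy.” for “both FICs.”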

[17] = system: Pseudomonas aeruginosa PAO1; assay: Inhibition of RND efflux pump in Pseudomonas aeruginosa PAO1 assessed as potentiation of minocycline-induced antibacterial activity by measuring minocycline MIC at 8 ug/ml after 18 to 24 hrs by microbroth dilution assay (reference value: 8 ug/ml); method in brief: as §2
Pseudomonas aeruginosa [18] = assay: Inhibition of RND efflux pump in colistin-resistant Pseudomonas aeruginosa isolate 101243 assessed as potentiation of minocycline-induced antibacterial activity by measuring fold reduction in minocycline MIC at 8 ug/ml after 18 to 24 hrs by microbroth dilution assay
Method in brief: as §1, with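 “broth microdilution:” for “in MHB:”, “adjuvant” for “test agent”, “wells,” for “wells, incubated”, “FICI” for “FIC index”, “the two FICs; FICI ≤0.5 is synergy.” for “both FICs.”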

Pseudomonas aeruginosa [19] = assay: Inhibition of RND efflux pump in Pseudomonas aeruginosa isolate P262-104354 assessed as potentiation of minocycline-induced antibacterial activity by measuring fold reduction in minocycline MIC at 8 ug/ml after 18 to 24 hrs by microbroth dilution assay
Method in brief: as §1, with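 “broth microdilution:” for “in MHB:”, “adjuvant” for “test agent”, “wells,” for “wells, incubated”, “FICI” for “FIC index”, “the two FICs; FICI ≤0.5 is synergy.” for “both FICs.”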

[20] = system: Pseudomonas aeruginosa PAO1; assay: Inhibition of RND efflux pump in Pseudomonas aeruginosa PAO1 assessed as potentiation of novobiocin-induced antibacterial activity […] by microbroth dilution assay
Pseudomonas aeruginosa [21] = assay: Antibacterial activity against Pseudomonas aeruginosa isolate P262-101856 after 18 to 24 hrs by microbroth dilution assay; assay type: functional
Method in brief: as §1, with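 “broth microdilution:” for “in MHB:”, “adjuvant” for “test agent”, “wells,” for “wells, incubated”, “FICI” for “FIC index”, “the two FICs; FICI ≤0.5 is synergy.” for “both FICs.”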

Pseudomonas aeruginosa [22] = assay: Inhibition of RND efflux pump in Pseudomonas aeruginosa isolate 100036 assessed as potentiation of minocycline-induced antibacterial activity by measuring fold reduction in minocycline MIC at 8 ug/ml after 18 to 24 hrs by microbroth dilution assay
Method in brief: as §1, with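 “broth microdilution:” for “in MHB:”, “adjuvant” for “test agent”, “wells,” for “wells, incubated”, “FICI” for “FIC index”, “the two FICs; FICI ≤0.5 is synergy.” for “both FICs.”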

[23] = system: Pseudomonas aeruginosa PAO1; assay: Inhibition of RND efflux pump in Pseudomonas aeruginosa PAO1 assessed as increase in tetracycline uptake measured at 1 min interval for 30 mins by fluorescence assay
Method in brief: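 Tetracycline uptake assay in P. aeruginosa PAO1: enhancement of tetracycline fluorescence as it enters cells, monitored with compound present at several concentrations.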

[24] = system: Pseudomonas aeruginosa PAO1; assay: Inhibition of RND efflux pump in Pseudomonas aeruginosa PAO1 assessed as potentiation of tigecycline-induced antibacterial activity by measuring fold reduction in tigecycline MIC at 8 ug/ml after 18 to 24 hrs by microbroth dilution assay relative to tigecycline alone
Method in brief: as §1, with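 “broth microdilution:” for “in MHB:”, “adjuvant” for “test agent”, “wells,” for “wells, incubated”, “FICI” for “FIC index”, “the two FICs; FICI ≤0.5 is synergy.” for “both FICs.”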

[25] = system: Pseudomonas aeruginosa PAO1; assay: Inhibition of RND efflux pump in Pseudomonas aeruginosa PAO1 assessed as potentiation of tobramycin-induced antibacterial activity after 18 to 24 hrs by checker board assay; method in brief: as §1
[26] = system: Pseudomonas aeruginosa PAO1; assay: Inhibition of RND efflux pump in Pseudomonas aeruginosa PAO1 assessed as potentiation of doxycycline-induced antibacterial activity by measuring fold reduction in doxycycline MIC at 8 ug/ml after 18 to 24 hrs by microbroth dilution assay relative to doxycycline alone
Method in brief: as §1, with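 “broth microdilution:” for “in MHB:”, “adjuvant” for “test agent”, “wells,” for “wells, incubated”, “FICI” for “FIC index”, “the two FICs; FICI ≤0.5 is synergy.” for “both FICs.”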

Row | SMILES | MIC (Pseudomonas aeruginosa [1]) [µg/mL] | Activity (Pseudomonas aeruginosa [2]) | fractional inhibitory concentration index (FICI) [3] | MIC (Pseudomonas aeruginosa [4]) [µg/mL] | fold change (FC) (Pseudomonas aeruginosa [5]) | fold change (FC) (Klebsiella pneumoniae) | fractional inhibitory concentration index (FICI) [6] | fold change (FC) (Pseudomonas aeruginosa [7]) | fractional inhibitory concentration index (FICI) (Pseudomonas aeruginosa [8]) | MIC (Pseudomonas aeruginosa [9]) [µg/mL] | fold change (FC) (Pseudomonas aeruginosa [10]) | MIC (Pseudomonas aeruginosa [11]) [µg/mL] | MIC (Pseudomonas aeruginosa [12]) [µg/mL] | fractional inhibitory concentration index (FICI) (Pseudomonas aeruginosa [13]) | fractional inhibitory concentration index (FICI) [14] | fractional inhibitory concentration index (FICI) (Pseudomonas aeruginosa [15]) | MIC (Pseudomonas aeruginosa [16]) [µg/mL] | MIC [17] [µg/mL] | fold change (FC) (Pseudomonas aeruginosa [18]) | fold change (FC) (Pseudomonas aeruginosa [19]) | also measured
1 | Cl.Cl.Cl.Cl.Cl.Cl.NC[C@H]1O[C@H](O[C@H]2[C@H](OCCCCCCCCCCCCN3CC[C@@H](c4ccc(F)cc4)[C@H](COc4ccc5c(c4)OCO5)C3)[C@@H](O[C@H]3O[C@H](CO)[C@@H](O)[C@H](N)[C@H]3O)[C@H](N)C[C@@H]2N)[C@H](N)C[C@@H]1O | 8 | inactive | < 0.1 | 32 | 8 to 256 | 4 to 256 | < 0.15 | 8 to 256 | <0.05 | 32 | 8 to 256 | 1 | 32 | 0.38 | 0.19 | 0.05 | < 0.25 | 0.25 | 8 to 256 | 8 to 256 | fractional inhibitory concentration index (FICI) [20]: < 0.1; MIC (Pseudomonas aeruginosa [21]): 32 µg/mL; fold change (FC) (Pseudomonas aeruginosa [22]): 8 to 256; inhibition [23]: Dose-dependent effect; fold change (FC) [24]: 8 to 64; fractional inhibitory concentration index (FICI) [25]: > 1.5; fold change (FC) [26]: 8 to 64
2 | Cl.Cl.Cl.Cl.Cl.Cl.Cl.NC[C@H]1O[C@H](O[C@H]2[C@H](OCCCCCCCCCCCCN3CCN(Cc4cccc5ccccc45)CC3)[C@@H](O[C@H]3O[C@H](CO)[C@@H](O)[C@H](N)[C@H]3O)[C@H](N)C[C@@H]2N)[C@H](N)C[C@@H]1O | 2 | inactive | < 0.1 | 32 | 8 to 256 | 4 to 256 | < 0.15 | 8 to 256 | <0.05 | 64 | 8 to 256 | 4 | 256 | 0.28 | 0.19 | 0.02 | 0.5 | 0.5 | 8 to 256 | 8 to 256 | fractional inhibitory concentration index (FICI) [20]: < 0.1; MIC (Pseudomonas aeruginosa [21]): 64 µg/mL; fold change (FC) (Pseudomonas aeruginosa [22]): 8 to 256; inhibition [23]: Dose-dependent effect; fold change (FC) [24]: 8 to 64; fractional inhibitory concentration index (FICI) [25]: > 1.5; fold change (FC) [26]: 8 to 64
